In ChEMBL document CHEMBL1155635, “New cytotoxic sesquiterpenes from the gorgonian Isis hippuris” (2000):
Converted amounts (≈) assume the structure as drawn.

Columns and labels:
Assay type in all cases: functional
A549 = experiment: Cytotoxicity against human A549 cells by MTT method; settings: read-out: ED50 (the source's name)
Summary of the method: (§1)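 Modified MTT colorimetric assay. P-388 cells were a gift from an outside laboratory; A549 and HT-29 came from ATCC. Cells were treated at eight concentrations of pure compound, 50 to 5 × 10-6 µg/mL. Growth was expressed as percent of control incubations, run in triplicate. ED50 is the dose inhibiting cell growth by 50%.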

HT-29 = experiment: Cytotoxicity against human HT29 cells by MTT method; settings: for EC50: Homo sapiens, HT-29, read-out: ED50 (the source's name); summary of the method: as §1
P388 = experiment: Cytotoxicity against mouse P388 cells by MTT method; settings: for EC50: Mus musculus, P388, read-out: ED50 (the source's name); summary of the method: as §1

Row | SMILES | EC50 (A549) | EC50 (HT-29) | EC50 (P388) | ED50 (HT-29) | ED50 (P388)
1 | C[C@@H]1CC(=O)[C@@]23[C@@H](C)C(C(=O)O)=C[C@]2(C)CC[C@@H]13 [SUBERGORGIC ACID] | > 50 µg/mL | > 50 µg/mL | 13.3 µg/mL (≈ 53.6 µM) | – | –
2 | C[C@H]1CC[C@H]2[C@@H]3CC(=O)[C@H](C)[C@@]13CC2(C)C [SUBEROSANONE] | 0.036 µg/mL (≈ 0.163 µM) | – | – | <5 ×10⁻⁶ ug/ml | <5 ×10⁻⁶ ug/ml
3 | C=C1[C@@H](OC(C)=O)C[C@H]2[C@@H]3CC[C@H](C)[C@]12CC3(C)C [SUBEROSENOL A ACETATE] | 0.08 µg/mL | – | 0.0076 µg/mL | 3.6 ×10⁻⁴ ug/ml | –
4 | C=C1[C@@H](O)C[C@H]2[C@@H]3CC[C@H](C)[C@]12CC3(C)C [SUBEROSENOL A] | 0.0051 µg/mL (≈ 0.0231 µM) | – | – | <5 ×10⁻⁶ ug/ml | <5 ×10⁻⁶ ug/ml
5 | C=C1[C@H](OC(C)=O)C[C@H]2[C@@H]3CC[C@H](C)[C@]12CC3(C)C [SUBEROSENOL B ACETATE] | 0.36 µg/mL | 0.005 µg/mL | 0.074 µg/mL | – | –
6 | C=C1[C@H](O)C[C@H]2[C@@H]3CC[C@H](C)[C@]12CC3(C)C [SUBEROSENOL B] | 0.2 µg/mL (≈ 0.908 µM) | 2.1 µg/mL (≈ 9.53 µM) | 3.4 µg/mL (≈ 15.4 µM) | – | –
